# Key:
# [1] = molecular target: T1, GCS (Homo sapiens, UniProt Q16739); assay: Steady-state kinetic GCS competition experiment; format: biochemical; conditions: for K m / V max: for UDP-glucose, fixed ceramide 7.4 μM; for inhibition mode of GCS against UDP-glucose: various UDP-glucose concentrations; for inhibition mode of GCS against ceramide: various ceramide concentrations
# T1 sequence (Q16739 1-394): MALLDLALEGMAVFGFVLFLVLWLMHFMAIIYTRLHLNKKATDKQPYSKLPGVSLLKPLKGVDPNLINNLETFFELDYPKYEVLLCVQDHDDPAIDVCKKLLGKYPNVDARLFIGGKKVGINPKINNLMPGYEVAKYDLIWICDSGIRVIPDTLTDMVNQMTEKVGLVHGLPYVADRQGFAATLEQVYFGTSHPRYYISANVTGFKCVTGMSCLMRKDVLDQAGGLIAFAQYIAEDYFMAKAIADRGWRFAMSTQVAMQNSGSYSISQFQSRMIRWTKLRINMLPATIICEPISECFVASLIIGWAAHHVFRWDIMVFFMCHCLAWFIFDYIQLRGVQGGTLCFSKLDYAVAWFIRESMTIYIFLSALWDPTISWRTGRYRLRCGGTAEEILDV
# [2] = molecular target: T1, GCS; assay: Affinity selection mass spectrometry; format: binding
# Method in brief: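 Compound at various concentrations was incubated 60 min at 20-25°C with 10 μg/ml GCS-expressing microsomal protein in 20 mM Tris–HCl pH 7.5, 1 mM DTT, 0.01% Tween20, plus 200 μM UDP-glucose, 70 μM C8-ceramide, or neither. Bound and free compound were separated by […] through Sephadex G50-Fine. The eluent was denatured with 70% acetonitrile, and compound was quantified by LC/MS. Specific binding = counts with GCS minus counts without GCS.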
# [3] = tested on: GlcSph; conditions: clinical trial, therapeutic dose; ref Mistry et al., 2017; cited from earlier work
# [4] = tested on: GlcCer; conditions: ref Larsen et al., 2012; cited from earlier work
# [5] = presence of UDP-glucose (200 μM)
SMILES,K m [1] [µM],V max [1] [µmol/min],inhibition mode of GCS against UDP-glucose [1],inhibition mode of GCS against ceramide [1],binding to GCS by AS-MS ([2]; absence of UDP-glucose),"binding to GCS by AS-MS [2, 5]",reduction of GlcSph concentration in the plasma [3] [%],effect on the GlcCer level in the brain [4]
CCCCCCCC(=O)N[C@H](CN1CCCC1)[C@H](O)c1ccc2c(c1)OCCO2 [Eliglustat],2.37 ± 0.11,37.60 ± 0.45,uncompetitive,noncompetitive,not detected,bind GCS,40,no significant effect
CC(C)(NC(=O)O[C@@H]1CN2CCC1CC2)c1csc(-c2ccc(F)cc2)n1 [Venglustat],2.53 ± 0.09,38.58 ± 0.32,uncompetitive,noncompetitive,not detected,bind GCS,–,–
